Test results from ChEMBL document CHEMBL1629494, “New amino acid esters of salicylanilides active against MDR-TB and other microbes” (Eur J Med Chem, 2010).
Values after ≈ are worked out from the molar mass of the structure shown.

Assays:
Format in all cases: functional
[1] = tested on: Aspergillus fumigatus; assay: Antifungal activity against Aspergillus fumigatus 231 after 48 hrs by broth microdilution method; conditions: Aspergillus fumigatus, 231, 48 h
[2] = tested on: Trichosporon beigelii; assay: Antifungal activity against Trichosporon beigelii 1188 after 48 hrs by broth microdilution method; conditions: Trichosporon beigelii, 1188, 48 h
[3] = tested on: Lichtheimia corymbifera; assay: Antifungal activity against Absidia corymbifera 272 after 24 hrs by broth microdilution method; conditions: Lichtheimia corymbifera, 272, 24 h
[4] = tested on: Mycobacterium kansasii; assay: Antimycobacterial activity against Mycobacterium kansasii 235/80 after 21 days by micromethod; conditions: 235/80, 504 h
In short: (§1)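 Micromethod in Sula semisynthetic medium, with compounds added as DMSO solutions at 1000, 500, 250, 125, 62, 32, 16, 8, 4, 2, 1, 0.5, 0.25. Inoculum dilutions: H37Rv 10^-3; M. avium 330/88 10^-5; M. kansasii 235/80 10^-4; M. kansasii 6509/96 10^-5. Incubated at 37 °C, read at 14 and 21 days, and at 7 days for M. kansasii. MIC was the lowest concentration inhibiting growth.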

[5] = tested on: Enterococcus sp.; assay: Antibacterial activity against Enterococcus sp. J14365/08 after 24 hrs by broth microdilution method; conditions: J14365/08, 24 h
In short: (§2)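 Broth microdilution following […], with twofold compound dilutions in Mueller-Hinton bouillon. Incubated 24 and 48 h at 35 °C in the dark in a humid atmosphere. MIC (IC80) was taken as ≥80% growth reduction versus control, read visually and photometrically.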

[6] = tested on: Candida albicans; assay: Antifungal activity against Candida albicans ATCC 44859 after 48 hrs by broth microdilution method; conditions: ATCC 44859, 48 h
[7] = tested on: Mycobacterium kansasii; assay: Antimycobacterial activity against Mycobacterium kansasii 235/80 after 7 days by micromethod; conditions: 235/80, 168 h; in short: as §1
[8] = tested on: Staphylococcus aureus; assay: Antibacterial activity against Staphylococcus aureus CCM 4516/08 after 24 hrs by broth microdilution method; conditions: CCM 4516/08, 24 h; in short: as §2
[9] = tested on: Klebsiella pneumoniae; assay: Antibacterial activity against Klebsiella pneumoniae D11750/08 after 24 hrs by broth microdilution method; conditions: D11750/08, 24 h; in short: as §2
[10] = tested on: Mycobacterium kansasii; assay: Antimycobacterial activity against Mycobacterium kansasii 6509/96 after 14 days by micromethod; conditions: 6509/96, 336 h; in short: as §1
[11] = tested on: Pichia kudriavzevii; assay: Antifungal activity against Candida krusei E28 after 48 hrs by broth microdilution method; conditions: E28, 48 h
[12] = tested on: Lichtheimia corymbifera; assay: Antifungal activity against Absidia corymbifera 272 after 48 hrs by broth microdilution method; conditions: Lichtheimia corymbifera, 272, 48 h
[13] = tested on: Nakaseomyces glabratus; assay: Antifungal activity against Candida glabrata 20/I after 48 hrs by broth microdilution method
[14] = tested on: Staphylococcus epidermidis; assay: Antibacterial activity against Staphylococcus epidermidis H6966/08 after 48 hrs by broth microdilution method; conditions: H6966/08, 48 h; in short: as §2
[15] = tested on: Staphylococcus aureus; assay: Antibacterial activity against methicillin-resistant Staphylococcus aureus H5996/08 after 48 hrs by broth microdilution method; conditions: H5996/08, 48 h; in short: as §2
[16] = tested on: Escherichia coli; assay: Antibacterial activity against Escherichia coli CCM 4517 after 48 hrs by broth microdilution method; conditions: CCM 4517, 48 h; in short: as §2
[17] = tested on: Mycobacterium avium; assay: Antimycobacterial activity against multidrug-resistant Mycobacterium avium 330/88 after 21 days by micromethod; conditions: 330/88, 504 h; in short: as §1
[18] = tested on: Mycobacterium kansasii; assay: Antimycobacterial activity against Mycobacterium kansasii
[19] = tested on: Pichia kudriavzevii; assay: Antifungal activity against Candida krusei E28 after 24 hrs by broth microdilution method; conditions: E28, 24 h
[20] = tested on: Mycobacterium kansasii; assay: Antimycobacterial activity against Mycobacterium kansasii 6509/96 after 21 days by micromethod; conditions: 6509/96, 504 h; in short: as §1
[21] = tested on: Mycobacterium kansasii; assay: Antimycobacterial activity against Mycobacterium kansasii 235/80 after 14 days by micromethod; conditions: 235/80, 336 h; in short: as §1
[22] = tested on: Mycobacterium avium; assay: Antimycobacterial activity against Mycobacterium avium
[23] = tested on: Aspergillus fumigatus; assay: Antifungal activity against Aspergillus fumigatus 231 after 24 hrs by broth microdilution method; conditions: Aspergillus fumigatus, 231, 24 h
[24] = tested on: Candida tropicalis; assay: Antifungal activity against Candida tropicalis 156 after 24 hrs by broth microdilution method; conditions: Candida tropicalis, 156, 24 h
[25] = tested on: Candida albicans; assay: Antifungal activity against Candida albicans ATCC 44859 after 24 hrs by broth microdilution method; conditions: ATCC 44859, 24 h
[26] = tested on: Escherichia coli; assay: Antibacterial activity against Escherichia coli CCM 4517 after 24 hrs by broth microdilution method; conditions: CCM 4517, 24 h; in short: as §2
[27] = tested on: Candida tropicalis; assay: Antifungal activity against Candida tropicalis 156 after 48 hrs by broth microdilution method; conditions: Candida tropicalis, 156, 48 h
[28] = tested on: Mycobacterium kansasii; assay: Antimycobacterial activity against Mycobacterium kansasii 6509/96 after 7 days by micromethod; conditions: 6509/96, 168 h; in short: as §1
[29] = tested on: Staphylococcus aureus; assay: Antibacterial activity against Staphylococcus aureus CCM 4516/08 after 48 hrs by broth microdilution method; conditions: CCM 4516/08, 48 h; in short: as §2
[30] = tested on: Mycobacterium avium; assay: Antimycobacterial activity against multidrug-resistant Mycobacterium avium 330/88 after 14 days by micromethod; conditions: 330/88, 336 h; in short: as §1
[31] = tested on: Staphylococcus aureus; assay: Antibacterial activity against methicillin-resistant Staphylococcus aureus H5996/08 after 24 hrs by broth microdilution method; conditions: H5996/08, 24 h; in short: as §2
[32] = tested on: Trichosporon beigelii; assay: Antifungal activity against Trichosporon beigelii 1188 after 24 hrs by broth microdilution method; conditions: Trichosporon beigelii, 1188, 24 h
[33] = tested on: Klebsiella pneumoniae; assay: Antibacterial activity against Klebsiella pneumoniae D11750/08 after 48 hrs by broth microdilution method; conditions: D11750/08, 48 h; in short: as §2
[34] = tested on: Mycobacterium tuberculosis; assay: Antimycobacterial activity against Mycobacterium tuberculosis H37Rv 331/88 after 21 days by micromethod; conditions: H37Rv 331/88, 504 h; in short: as §1
[35] = tested on: Trichophyton mentagrophytes; assay: Antifungal activity against Trichophyton mentagrophytes after 48 hrs by broth microdilution method
[36] = tested on: Mycobacterium tuberculosis; assay: Antimycobacterial activity against Mycobacterium tuberculosis H37Rv 331/88 after 14 days by micromethod; conditions: H37Rv 331/88, 336 h; in short: as §1
[37] = tested on: Staphylococcus epidermidis; assay: Antibacterial activity against Staphylococcus epidermidis H6966/08 after 24 hrs by broth microdilution method; conditions: H6966/08, 24 h; in short: as §2
[38] = tested on: Mycobacterium tuberculosis; assay: Antimycobacterial activity against drug-sensitive Mycobacterium tuberculosis
[39] = tested on: Trichophyton mentagrophytes; assay: Antifungal activity against Trichophyton mentagrophytes after 24 hrs by broth microdilution method
[40] = tested on: Enterococcus sp.; assay: Antibacterial activity against Enterococcus sp. J14365/08 after 48 hrs by broth microdilution method; conditions: J14365/08, 48 h; in short: as §2
[41] = tested on: Nakaseomyces glabratus; assay: Antifungal activity against Candida glabrata 20/I after 24 hrs by broth microdilution method

Work on `CC(=O)N[C@@H](Cc1ccccc1)C(=O)Oc1ccc(Cl)cc1C(=O)Nc1ccc(Cl)cc1` yielded an MIC [1] of 125 µM (≈ 58.9 µg/mL), an MIC [2] of 3.9 µM (≈ 1.84 µg/mL) and an MIC [3] of 3.9 µM (≈ 1.84 µg/mL). It also gave an MIC [4] of 4 µM (≈ 1.89 µg/mL), an MIC [5] of 125 µM (≈ 58.9 µg/mL) and an MIC [6] greater than 125 µM. For the same compound, the MIC [7] was 4 µM (≈ 1.89 µg/mL), the MIC [8] was 62.5 µM (≈ 29.5 µg/mL) and the MIC [9] was greater than 125 µM. It also gave an MIC [10] of 4 µM (≈ 1.89 µg/mL), an MIC [11] greater than 125 µM and an MIC [12] of 15.6 µM (≈ 7.36 µg/mL). For the same compound, the MIC [13] was greater than 125 µM, the MIC [14] was greater than 125 µM and the MIC [15] was greater than 125 µM. For the same compound, the MIC [16] was greater than 125 µM, the MIC [17] was 16 µM (≈ 7.54 µg/mL) and the MIC [18] was 1 µM (≈ 0.471 µg/mL). The MIC [19] was greater than 125 µM, the MIC [20] was 8 µM (≈ 3.77 µg/mL) and the MIC [21] was 4 µM (≈ 1.89 µg/mL). The MIC [22] was 1 µM (≈ 0.471 µg/mL), the MIC [23] was 31.2 µM (≈ 14.7 µg/mL) and the MIC [24] was greater than 125 µM. It also gave an MIC [25] greater than 125 µM, an MIC [26] greater than 125 µM and an MIC [27] greater than 125 µM. The MIC [28] was 2 µM (≈ 0.943 µg/mL), the MIC [29] was greater than 125 µM and the MIC [30] was 8 µM (≈ 3.77 µg/mL). The MIC [31] was 125 µM (≈ 58.9 µg/mL), the MIC [32] was 3.9 µM (≈ 1.84 µg/mL) and the MIC [33] was greater than 125 µM. For the same compound, the MIC [34] was 4 µM (≈ 1.89 µg/mL), the MIC [35] was 62.5 µM (≈ 29.5 µg/mL) and the MIC [36] was 4 µM (≈ 1.89 µg/mL). For the same compound, the MIC [37] was 125 µM (≈ 58.9 µg/mL), the MIC [38] was 1 µM (≈ 0.471 µg/mL) and the MIC [39] was 31.2 µM (≈ 14.7 µg/mL). For the same compound, the MIC [40] was greater than 125 µM and the MIC [41] was greater than 125 µM.

Compound `CC(=O)N[C@@H](Cc1ccccc1)C(=O)Oc1cc(Cl)ccc1C(=O)Nc1ccc(Br)cc1` has an MIC [1] greater than 125 µM, an MIC [2] of 62.5 µM (≈ 32.2 µg/mL) and an MIC [3] of 15.6 µM (≈ 8.06 µg/mL). For the same compound, the MIC [4] was 4 µM (≈ 2.06 µg/mL), the MIC [5] was 7.81 µM (≈ 4.03 µg/mL) and the MIC [6] was greater than 125 µM. It also gave an MIC [7] of 2 µM (≈ 1.03 µg/mL), an MIC [8] of 0.98 µM (≈ 0.505 µg/mL) and an MIC [9] greater than 125 µM. The MIC [10] was 4 µM (≈ 2.06 µg/mL), the MIC [11] was greater than 125 µM and the MIC [12] was 62.5 µM (≈ 32.2 µg/mL). The MIC [13] was greater than 125 µM, the MIC [14] was 1.95 µM (≈ 1.01 µg/mL) and the MIC [15] was 7.81 µM (≈ 4.03 µg/mL). For the same compound, the MIC [16] was 125 µM (≈ 64.5 µg/mL), the MIC [17] was 8 µM (≈ 4.13 µg/mL) and the MIC [18] was 1 µM (≈ 0.516 µg/mL). For the same compound, the MIC [19] was greater than 125 µM, the MIC [20] was 8 µM (≈ 4.13 µg/mL) and the MIC [21] was 4 µM (≈ 2.06 µg/mL). It also gave an MIC [22] of 1 µM (≈ 0.516 µg/mL), an MIC [23] of 62.5 µM (≈ 32.2 µg/mL) and an MIC [24] greater than 125 µM. It also gave an MIC [25] greater than 125 µM, an MIC [26] of 15.6 µM (≈ 8.06 µg/mL) and an MIC [27] greater than 125 µM. It also gave an MIC [28] of 4 µM (≈ 2.06 µg/mL), an MIC [29] of 1.95 µM (≈ 1.01 µg/mL) and an MIC [30] of 4 µM (≈ 2.06 µg/mL). The MIC [31] was 0.98 µM (≈ 0.505 µg/mL), the MIC [32] was 15.6 µM (≈ 8.06 µg/mL) and the MIC [33] was greater than 125 µM. For the same compound, the MIC [34] was 4 µM (≈ 2.06 µg/mL), the MIC [35] was 15.6 µM (≈ 8.06 µg/mL) and the MIC [36] was 2 µM (≈ 1.03 µg/mL). The MIC [37] was 0.98 µM (≈ 0.505 µg/mL), the MIC [38] was 1 µM (≈ 0.516 µg/mL) and the MIC [39] was 7.81 µM (≈ 4.03 µg/mL). For the same compound, the MIC [40] was 125 µM (≈ 64.5 µg/mL) and the MIC [41] was greater than 125 µM.
